Active and inactive are the calls of the source.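 Rule for the calls: active = EC50 for reversing nicotinamide-shortened yeast lifespan at or below a set limit; inactive = EC50 above that limit.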
These compounds were tested on S. cerevisiae DeaD BB579, nicotinamide rescue growth, OD615 48 h (assay: BB579 yeast growth restoration under nicotinamide – S. cerevisiae, yeast lifespan extension project, dose response (AID 809)).
Procedure, shortened: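 System: Saccharomyces cerevisiae DeaD strain BB579, log-phase cells | Buffer or medium: CSMM-D glucose restrictive medium | Timing: 4 h pre-incubation, 48 h exposure at 30 °C | Technique: OD615 absorbance | Evaluation: Culture growth as lifespan proxy | Compound: 0.078–10 µM compound, 0.5% DMSO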

Row | SMILES | EC50
1 | Cc1ccc(N(C)C(=O)Oc2ccc(C(=O)c3ccc(Cl)cc3)cc2)cc1 | > 10 µM (inactive)
2 | Cc1nn(-c2c(Cl)cc(Cl)cc2Cl)c(=O)c2ccccc12 | 6.34 µM
3 | CCOC(=O)C1=C(N)OC2=C(C(=O)CCC2)C1c1sccc1C (centres undefined) | 9.37 µM
4 | COc1ccccc1CNC(=O)C(CCSC)NS(=O)(=O)c1ccc2c(c1)oc(=O)n2C (centres undefined) | > 10 µM (inactive)
5 | COc1ccc(/C=N/NC(=O)c2csc(-n3nc(C)cc3C(F)(F)F)n2)cc1 | > 10 µM (inactive)
6 | COc1ccc(C(=O)C(CN2CCOCC2)c2ccccc2)cc1 (centres undefined) | 7.11 µM
7 | O=C(Cn1nc(Cl)nc1Cl)c1cc2ccccc2oc1=O | > 10 µM (inactive)
8 | O=C(NCCc1ccccn1)C(F)(F)C(F)(F)C(F)(F)C(F)(F)C(F)(F)C(F)(F)C(F)(F)C(F)F | > 10 µM (inactive)
9 | O=C(Oc1ccc([N+](=O)[O-])cc1)c1ccc2ccccc2n1 | > 10 µM (inactive)
10 | O=C1Nc2ccccc2C12OCC1(CO2)COC2(OC1)C(=O)Nc1ccccc12 (centres undefined) | > 10 µM (inactive)
11 | O=C1C=CCC(/C=C/c2ccccc2)O1 (centres undefined) | > 10 µM (inactive)
12 | C/C=C/Cn1c(N2CCCCCC2)nc2c1c(=O)[nH]c(=O)n2C | > 10 µM (inactive)
13 | COC(=O)CC1=NN(c2ccccc2)C(=O)/C1=C\c1ccc(OC)cc1 | > 10 µM (inactive)
14 | CC(C)C(OC(=O)CN1C(=O)COc2ccccc21)C(=O)NC1CCCC1 (centres undefined) | > 10 µM (inactive)
15 | Cc1cc(N=Cc2c(O)ccc3ccccc23)no1 | 5.54 µM
16 | Cc1ccccc1OC(=O)n1c(=S)oc2cc(Cl)ccc21 | 6.59 µM
17 | CCOc1ccc(C(=O)C(CN2CCOCC2)c2ccccc2)cc1 (centres undefined) | 7.92 µM
18 | CC(=O)Oc1ccc(N(C(C)=O)S(=O)(=O)c2ccc(C)c([N+](=O)[O-])c2)cc1 | > 10 µM (inactive)
19 | O=c1c2ccccc2nc(-c2cccc(Cl)c2)n1O | < 0.078 µM
20 | CC(=O)c1c(O)cc2n(c1=O)-c1ccc(Cl)cc1C2(C)C | 7.34 µM
21 | CCOc1ccc(/C=C/C(=O)c2c(O)c3ccccc3oc2=O)cc1 | > 10 µM (inactive)
22 | CC[n+]1ccc(C[n+]2ccccc2)c2ccccc21 | > 10 µM (inactive)
23 | CCCCn1c(=O)c2c(O)cc(=O)oc2c2ccccc21 | 5.94 µM
24 | CC1(C)Oc2ccccc2OC1(O)c1ccc2ccccc2n1 (centres undefined) | > 10 µM (inactive)
25 | Oc1ccc2ccccc2c1C=Nc1ccccc1-c1nc2ccccc2[nH]1 | > 10 µM (inactive)
26 | CN1C(=O)/C(=C/c2cccn2-c2ccc3ccccc3c2)C(=O)NC1=S | 5.73 µM

Row | SMILES | EC50
27 | CC1CCc2cc(F)cc3c(O)c(C(=O)NCc4ccco4)c(=O)n1c23 (centres undefined) | > 10 µM (inactive)
28 | Cc1ccc2nc(-c3ccc(NC(=O)CSc4ccccc4)cc3)[nH]c2c1 | > 10 µM (inactive)
29 | CCCCCCC1C(C#N)=C(N)OC2=C1C(=O)CC(C)(C)C2 (centres undefined) | > 10 µM (inactive)
30 | CCOC(=O)c1ccc2c(c1)n(CCO)c(C)[n+]2CC | > 10 µM (inactive)
31 | COc1ccc(C2CC23N=C(c2ccccc2)OC3=O)cc1 (centres undefined) | > 10 µM (inactive)
32 | CSc1ccc(S(=O)(=O)NCc2ccc(Cl)cc2Cl)cc1 | > 10 µM (inactive)
33 | O=S1(=O)C=C(Sc2nc3ccccc3s2)c2ccccc21 | > 10 µM (inactive)
34 | Cc1ccccc1NC(=O)c1ccccc1 | > 10 µM (inactive)
35 | CCC1C/C(=C\c2cccnc2)C(=O)/C(=C/c2cccnc2)C1 (centres undefined) | 3.17 µM
36 | O=C(Nc1nc2ccccc2n1CCN1CCOCC1)c1cn(-c2ccccc2)nc1-c1ccccc1 | > 10 µM (inactive)
37 | CCCCCn1c(=O)c(C(=O)NCc2ccccn2)c(O)c2ccccc21 | > 10 µM (inactive)
38 | COc1ccc2c(=O)c3c(=O)n(Cc4ccco4)c(-c4ccc(C)cc4)nc3oc2c1 | 6.81 µM
39 | COC(=O)c1sc2ncn(-n3c(C)ccc3C)c(=O)c2c1C | > 10 µM (inactive)
40 | COC(=O)/C(=C/c1cn(C)c2ccccc12)[N+](=O)[O-] | 2.24 µM
41 | Cc1ccc(NC(=O)C2C(=O)N(C)c3ccccc32)cc1 (centres undefined) | > 10 µM (inactive)
42 | Cn1c(SCC(=O)N2CCCc3ccccc32)nnc1-c1c[nH]c2ccccc12 | > 10 µM (inactive)
43 | Cc1cccc(NC(=O)c2c(O)c3cccc4c3n(c2=O)CCC4)n1 | 6.87 µM
44 | O=C(/C=C(\O)c1ccc(Cl)cc1)C(=O)NNC(=O)C(O)(c1ccccc1)c1ccccc1 | 2.75 µM
45 | COc1ccc(C(=O)On2c(-c3ccc(Br)cc3)nc3ccccc3c2=O)cc1 | 3.02 µM
46 | O=Cc1cc2ccccc2nc1SCc1ccc(Cl)cc1 | 8.27 µM
47 | CCCCC(c1nnnn1CC1CCCO1)N1CCN(c2nc3ccccc3s2)CC1 (centres undefined) | > 10 µM (inactive)
48 | CCCn1c(SCC(=O)c2ccc3c(c2)NC(=O)CO3)nc2ccccc21 | > 10 µM (inactive)
49 | CCOc1ccc(C2=NNC(c3cccs3)=Nc3ccc(OCC)cc32)cc1 | > 10 µM (inactive)
50 | CC(=O)Nc1nc(C)c(Oc2ccccc2)c(=O)[nH]1 | > 10 µM (inactive)
51 | COc1ccc(/C=C/C(=O)C2C(=O)C=C(C)OC2=O)cc1O (centres undefined) | 7.47 µM
52 | CCOC(=O)CN1C(=O)N[C@H](c2ccc(Br)cc2)C(C(C)=O)=C1C | > 10 µM (inactive)

Row | SMILES | EC50
53 | O=C1NC(=O)N(CCC2=CCCCC2)C(=O)/C1=C\c1cccs1 | 7.01 µM
54 | Cc1ccccc1Oc1cc(-n2ncc(Cl)c(Cl)c2=O)ncn1 | > 10 µM (inactive)
55 | O=C(CCc1ccccc1)NCCCN1CCOCC1 | > 10 µM (inactive)
56 | COc1cccc(CSc2nc3ccccc3cc2C=O)c1 | 8.96 µM
57 | CCCC(=O)C1C(=O)CC(CC(C)SCC)CC1=O (centres undefined) | 2.33 µM
58 | O=C(NC(=S)NNC(=O)c1ccccc1O)c1ccco1 | 6.02 µM
59 | O=C(Nc1ccc(Br)cn1)c1cccc(-c2cc3ccccc3oc2=O)c1 | > 10 µM (inactive)
60 | CCc1c(C)c(C#N)c2nc3ccccc3n2c1Cl | > 10 µM (inactive)
61 | COC(=O)CCS(=O)(=O)c1nc(-c2ccccc2)cc(C(F)(F)F)n1 | 1.99 µM
62 | CCOC(=O)c1cnc(-c2ccccc2)nc1Oc1ccc(Cl)cc1 | > 10 µM (inactive)
63 | COc1ccc(/C(O)=C/C(=O)C(=O)Nc2c(C)n(C)n(-c3ccccc3)c2=O)cc1 | 5.85 µM
64 | CCSc1nnc(NC(=O)C2(C)Cc3ccccc3C(=O)O2)s1 (centres undefined) | 6.52 µM
65 | C[C@]12CC[C@@H]3c4ccc(O)cc4CC[C@H]3[C@@H]1CC[C@@H]2OC(=O)CCC(=O)O | 5.42 µM
66 | COc1cccc(C2CC3C(=O)C=CC2N3Cc2ccccc2)c1 (centres undefined) | 6.1 µM
67 | CNC(=S)NC1CC2CCCC(C1)N2Cc1ccco1 (centres undefined) | > 10 µM (inactive)
68 | Cc1cc(C)n2cc(CSc3nnc(N)s3)nc2n1 | > 10 µM (inactive)
69 | Cc1ccc(C)c(N2CCN(S(=O)(=O)c3c(C)noc3/C=C/N(C)C)CC2)c1 | > 10 µM (inactive)
70 | C/C(=N\NC(=O)c1ccccc1O)c1c(O)cc(C)oc1=O | 2.9 µM
71 | CN(C)C1(c2nnnn2CCOC(=O)Nc2ccc(Cl)cc2)CCCCC1 | > 10 µM (inactive)
72 | CCCCC1C(=O)CC[C@H]2[C@@H]1CC(=O)[C@@H]2C/C=C\CCCC(=O)O (some centres undefined) | 8.1 µM
73 | COC(=O)C1=C(C(=O)OC)SC(=C2C(=S)C(C)(C)N(C(=O)C(C)C)c3ccccc32)S1 | > 10 µM (inactive)
74 | COc1ccc(/C=C(\C#N)C(=O)N2CCOCC2)cc1Br | 8.72 µM
75 | CC1(C)CC(=O)C(C(=O)Cc2ccccc2[N+](=O)[O-])C(=O)C1 | 4.3 µM
76 | C=C1C(=O)C=C2CN(C(=O)c3ccccc3)[C@@](Cc3ccc(F)cc3)(C(=O)OC)[C@@H]12 | > 10 µM (inactive)
77 | CCCCn1c(NS(=O)(=O)c2ccc(C)cc2)c(C(=O)OCC)c2nc3ccccc3nc21 | > 10 µM (inactive)
78 | C=CCN(CC=C)c1nc2ccccc2nc1C(C#N)C(=O)OC(C)C (centres undefined) | > 10 µM (inactive)

Row | SMILES | EC50
79 | CC1(C)CC(=O)c2sc(NS(C)(=O)=O)nc2C1 | > 10 µM (inactive)
80 | CCOC(=O)C1Cc2cc3c(cc2C1=O)CC(C(=O)OCC)C3=O (centres undefined) | 5.89 µM
81 | CC(=O)N1CCN(CCN=CC2=C(O)CC(c3cccs3)CC2=O)CC1 (centres undefined) | > 10 µM (inactive)
82 | C=CS(=O)(=O)c1ccc(Oc2ccc(S(=O)(=O)C=C)cc2)cc1 | 7.12 µM
83 | Cc1c(O)c(S(=O)c2ccccc2)c(=O)n(-c2ccccc2)c1-c1ccccc1 (centres undefined) | 4.32 µM
84 | Cc1cc(C)n(-c2ccc(OCC(=O)O)nn2)n1 | > 10 µM (inactive)
85 | CCc1ccc(C(=O)CN2C(=O)NC(C)(CCc3ccccc3)C2=O)cc1 (centres undefined) | > 10 µM (inactive)
86 | CCOC(=O)CCCNC(=O)COc1ccccc1C#N | > 10 µM (inactive)
87 | O=c1c(Cl)c(NCCCO)cnn1-c1nc2ccccc2[nH]1 | 7.65 µM
88 | COc1ccc2c3c(cccc13)C(=O)N(O)C2=O | 2.08 µM
89 | O=C1C(C2=C(O)c3ccccc3C2=O)=Nc2ccccc21 | 1.7 µM
90 | CC1CCCN(c2nc3ccccc3nc2C(C#N)C(=O)OC2CCCCC2)C1 (centres undefined) | > 10 µM (inactive)
91 | CCc1ccc2c(c1)CCCN2C(=O)c1ccccc1C(=O)O | 9.34 µM
92 | COc1cccc(/C=C2\C(=O)N(c3cccc(C)c3)C(=O)c3ccccc32)c1 | > 10 µM (inactive)
93 | COc1cc(OC)cc(-c2nc3ccccc3c(=O)n2OC(=O)c2ccccc2C)c1 | > 10 µM (inactive)
94 | O=C(/C(=C/O)N=Nc1ccc(Cl)cc1)c1ccncc1 | 2.64 µM
95 | COc1ccc(NC(=O)/C(Cl)=C(/Cl)S(=O)Cc2ccc(C)cc2)cn1 (centres undefined) | > 10 µM (inactive)
96 | O=S(=O)(CCSc1ccccn1)c1nc2ccccc2s1 | 5.84 µM
97 | Cc1ccc(C(C2=C(O)CC(C)(C)CC2=O)C2C(=O)CC(C)(C)CC2=O)o1 (centres undefined) | 6.35 µM
98 | O=C(CCl)N1c2ccccc2OCC1c1ccccc1 (centres undefined) | 9.75 µM
99 | COc1c(Br)cc(Br)cc1/C=N/n1c(C)nnc1C | > 10 µM (inactive)
100 | CCCCCOC(=O)CSc1nc2c(c(=O)[nH]c(=O)n2C)n1CCc1ccccc1 | > 10 µM (inactive)
101 | O=C(Nc1cccnc1)c1c(O)c2cccc3c2n(c1=O)CC3 | 4.44 µM
102 | Cc1ccc(N(C(=O)CS(=O)CC(=O)Nc2ccc(F)cc2)C(C(=O)NC2CCCCC2)c2ccco2)cc1 (centres undefined) | > 10 µM (inactive)
103 | Cc1ccc(S(=O)(=O)N[C@@H](Cc2ccccc2)C(=O)CCl)cc1 | 5.97 µM
104 | COc1ccc(CN2CCN(C(=O)COc3cccc(C)c3)CC2)c(OC)c1 | > 10 µM (inactive)

From PubChem BioAssay AID809 (SRMLSC, 2007)
